Measured values gathered from unrelated publications.
Each line is one published result; the experiments were not run side by side.
CDK5: Cyclin-dependent kinase 5 (CDK5, Homo sapiens, UniProt Q00535)
CDK5 with p25: Cyclin-dependent kinase 5, with p25 (CDK5, Homo sapiens, UniProt Q00535)

SMILES	target	read-out	mode	method	concentration	measurement	value
Cc1ccc(NC(=O)c2ccnc(C(F)(F)F)c2)cc1-c1cc(OCCO)nc(N2CCOCC2)c1	CDK5	binding	–	competition with immobilised ligand	1 µM	remaining binding	95%
C1=C/COCc2cc(ccc2OCCN2CCCC2)Nc2nccc(n2)-c2cccc(c2)COC/1	CDK5	binding	–	–	0.1 µM	remaining binding	100%
C[C@]1(O)CCCN(c2nc(Nc3ccc(S(=O)(=O)N[C@H]4CC[C@H](CN5CCN(c6ccc(C7CCC(=O)NC7=O)cc6F)CC5)CC4)cc3Cl)ncc2C(F)(F)F)C1 (stereo partly shown)	CDK5	binding	–	competition with immobilised ligand	1 µM	remaining binding	72%
COc1ccc2oc(-c3ccc4nc(N)oc4c3)c/c(=N\c3ccccc3NC(=O)CCN)c2c1	CDK5 with p25	binding	–	–	1 µM	remaining binding	102%
CC#CC(=O)N1CCC[C@H]1c1nc(-c2ccc(C(=O)Nc3ccccn3)cc2)c2c(N)nccn12	CDK5	enzyme activity	inhibitor	–	1 µM	inhibition	0%
CC(C)S(=O)(=O)c1ccc2nccc(Nc3ccc4sc(C5CCCC5)nc4c3)c2c1	CDK5 with p25	enzyme activity	inhibitor	–	1 µM	activity vs control	97.5%
COc1ccc2[nH]c3c4[nH]c5ccc(OC)cc5c4c4c(c3c2c1)C(=O)NC4=O	CDK5	binding	–	competition with immobilised ligand	1 µM	remaining binding	75%
C[C@]1(O)CCCN(c2nc(Nc3ccc(S(=O)(=O)N[C@H]4CC[C@H](CN5CCN(c6ccc(C7CCC(=O)NC7=O)cc6F)CC5)CC4)cc3F)ncc2C(F)(F)F)C1 (stereo partly shown)	CDK5	binding	–	competition with immobilised ligand	1 µM	remaining binding	59%
CO[C@@H]1[C@H](N(C)C(=O)c2ccccc2)C[C@H]2O[C@]1(C)n1c3ccccc3c3c4c(c5c6ccccc6n2c5c31)C(=O)NC4	CDK5	enzyme activity	inhibitor	–	1 µM	inhibition	0%
CCCCC(=O)Nc1ccc(-c2ccc3ncn(CCC)c(=O)c3c2)cn1	CDK5	binding	–	competition with immobilised ligand	0.5 µM	remaining binding	78%
